ChEMBL document CHEMBL3272180, “A conformational study of beta-phenethanolamine receptor sites. 8. Pharmacological study of 3-isopropylamino-2-phenyl-trans-2-decalols” (1976)
Active and inactive are the calls of the source. No cut-off for these calls is given here.

Experiments:
[1] = Potentiation of D(-)-norepinephrine-induced contraction in Sprague-Dawley rat vas deferens assessed as contraction level at 1 x 10^-4 M relative to norepinephrine; assay type: functional
Outline: (§1)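 Isolated vasa deferentia from male Sprague–Dawley rats (300–350 g) in a 10-ml bath of Tyrode's solution, 37°, gassed with 95% O2/5% CO2. Cumulative NE dose-response curves over 3×10^-7 to 3×10^-5 M, with test agent at 1×10^-4 or 1×10^-3 M. Isotonic contractions recorded kymographically, 5 min between contractions after washout. Response expressed as percent of NE cumulative maximum (=100%), calculated per preparation. PD2 given as mean ± SE of ten curves; t test.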

Rattus norvegicus [2] = species on record: Rattus norvegicus; experiment: (§2) Potentiation of D(-)-norepinephrine-induced contraction in reserpine-treated Sprague-Dawley rat vas deferens assessed as contraction level at 1 x 10^-4 M relative to norepinephrine; assay type: functional
Outline: (§3)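 Rats were reserpinized with 5 mg/kg ip 24 hr before the experiment. Vasa deferentia were then set up in Tyrode's solution at 37°, gassed with 95% O2/5% CO2. Cumulative NE curves over 3×10^-7 to 3×10^-5 M, with test agent present. Isotonic contractions recorded kymographically. Response as percent of NE cumulative maximum; mean ± SE; t test.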

[3] = Potentiation of D(-)-norepinephrine-induced contraction in Sprague-Dawley rat vas deferens assessed as contraction level at 1 x 10^-2 M relative to norepinephrine; assay type: functional
Rattus norvegicus [4] = species on record: Rattus norvegicus; experiment: (§4) Potentiation of D(-)-norepinephrine-induced contraction in reserpine-treated Sprague-Dawley rat vas deferens assessed as contraction level at 1 x 10^-3 M relative to norepinephrine; assay type: functional; outline: as §3
Rattus norvegicus [5] = species on record: Rattus norvegicus; experiment: Potentiation of D(-)-norepinephrine-induced contraction in reserpine-treated Sprague-Dawley rat vas deferens at 1 x 10^-2 M relative to control; assay type: functional, tissue-based; outline: as §3
Vas deferens [6] = experiment: Inhibition of norepinephrine uptake in Sprague-Dawley rat vas deferens at 1 x 10^-4 M after 60 mins by fluorometric analysis; assay type: functional
Outline: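 Rat vas deferens pieces (50–60 mg, two per rat) incubated free-floating for 60 min at 37° in oxygenated Tyrode's with NE 1.5×10^-7 M, with or without test agent at 1×10^-4 M. Tissue then washed three times for 5 sec, and total catecholamines estimated fluorometrically by autoanalyzer. Mean ± SE of five experiments; t test vs control.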

[7] = Induction of norepinephrine release in Sprague-Dawley rat vas deferens at 1 x 10^-4 M after 30 mins by fluorometric analysis; assay type: functional
Outline: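 Rat vas deferens pieces incubated 30 min in oxygenated Tyrode's with agent at 1×10^-4 M. Total catecholamines then measured fluorometrically by autoanalyzer. Mean ± SE of five experiments; t test vs control.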

Canis familiaris [8] = experiment: Reduction of blood pressure in mongrel dog at 1 to 2 mg/kg, iv by electrocardiograph analysis; assay type: functional, organism-based; conditions: Canis lupus familiaris
Outline: (§5)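 Dog blood pressure recorded after iv injection via a right femoral vein cannula (1–2 mg/kg), each dose washed in with 0.5 ml saline. Where stated, β blockade with propranolol 2 mg/kg, checked for adequacy with […].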

Oryctolagus cuniculus [9] = species on record: Oryctolagus cuniculus; experiment: Inhibition of spontaneous contractions in isolated rabbit atria at 1 x 10^-3 M; assay type: functional; conditions: Cardiac atrium
[10] = as §2; assay type: functional; outline: as §3
Vas deferens [11] = experiment: Inhibition of D(-)-norepinephrine-induced contraction in Sprague-Dawley rat vas deferens assessed as contraction level at 1 x 10^-3 M relative to norepinephrine; assay type: functional; parameters: scale not given: the % may be the effect or the level left; outline: as §1
[12] = as §4; assay type: functional; outline: as §3
Oryctolagus cuniculus [13] = species on record: Oryctolagus cuniculus; experiment: Increase in spontaneous contractions in isolated rabbit atria at 1 x 10^-4 M; assay type: functional; conditions: Cardiac atrium
Canis familiaris [14] = experiment: Induction of beta-adrenergic response in mongrel dog at 2 mg/kg, iv by electrocardiograph analysis; assay type: functional, organism-based; parameters: dose 2 mg/kg; conditions: Canis lupus familiaris
Canis familiaris [15] = experiment: Increase in diastolic blood pressure in mongrel dog at 2 mg/kg, iv by electrocardiograph analysis; assay type: functional, Canis lupus familiaris, Artery
Canis familiaris [16] = experiment: Increase in systolic blood pressure in mongrel dog at 2 mg/kg, iv by electrocardiograph analysis; assay type: functional, Canis lupus familiaris, Artery
Canis familiaris [17] = experiment: Increase in pulse pressure in mongrel dog at 2 mg/kg, iv by electrocardiograph analysis; assay type: functional, Canis lupus familiaris
Canis familiaris [18] = experiment: Reduction of diastolic blood pressure in mongrel dog at 2 mg/kg, iv by electrocardiograph analysis in presence of alpha-blocker phenoxybenzamine; assay type: functional, organism-based; parameters: dose 2 mg/kg; conditions: Canis lupus familiaris, Artery
Canis familiaris [19] = experiment: Reduction of systolic blood pressure in mongrel dog at 2 mg/kg, iv by electrocardiograph analysis in presence of alpha-blocker phenoxybenzamine; assay type: functional, organism-based; parameters: dose 2 mg/kg; conditions: Canis lupus familiaris, Artery
Canis familiaris [20] = experiment: Reduction of pulse pressure in mongrel dog at 2 mg/kg, iv by electrocardiograph analysis in presence of alpha-blocker phenoxybenzamine; assay type: functional, organism-based; parameters: dose 2 mg/kg; conditions: Canis lupus familiaris
Canis familiaris [21] = experiment: Induction of beta-adrenergic response in mongrel dog at 2 mg/kg, iv by electrocardiograph analysis in presence of propranolol; assay type: functional, organism-based; parameters: dose 2 mg/kg; conditions: Canis lupus familiaris
Oryctolagus cuniculus [22] = species on record: Oryctolagus cuniculus; experiment: Inhibition of spontaneous contractions in isolated rabbit atria at 1 x 10^-4 M; assay type: functional; conditions: Cardiac atrium
Canis familiaris [23] = experiment: Reduction of diastolic blood pressure in mongrel dog at 1 to 2 mg/kg, iv up to 30 seconds by electrocardiograph analysis in presence of alpha-blocker phenoxybenzamine; assay type: functional, Canis lupus familiaris, Artery; conditions: dose mg/kg 1-2
Outline: (§6)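 Dogs pretreated with phenoxybenzamine 3 mg/kg as α-blocker, blockade checked with […]. Test agents given iv (1–2 mg/kg) via a femoral vein cannula, washed in with 0.5 ml saline; tracheotomized animals. Systolic, diastolic and pulse pressure followed over an initial 30-sec phase and a second phase of about 30 min.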

Canis familiaris [24] = experiment: Reduction of systolic blood pressure in mongrel dog at 1 to 2 mg/kg, iv up to 30 seconds by electrocardiograph analysis in presence of alpha-blocker phenoxybenzamine; assay type: functional, Canis lupus familiaris, Artery; conditions: dose mg/kg 1-2; outline: as §6
Canis familiaris [25] = experiment: Reduction of pulse pressure in mongrel dog at 1 to 2 mg/kg, iv up to 30 seconds by electrocardiograph analysis in presence of alpha-blocker phenoxybenzamine; assay type: functional, organism-based; conditions: Canis lupus familiaris; outline: as §6
Canis familiaris [26] = experiment: Reduction of diastolic blood pressure in mongrel dog at 1 to 2 mg/kg, iv up to 30 mins by electrocardiograph analysis in presence of alpha-blocker phenoxybenzamine; assay type: functional, Canis lupus familiaris, Artery; conditions: dose mg/kg 1-2; outline: as §6
Canis familiaris [27] = experiment: Reduction of systolic blood pressure in mongrel dog at 1 to 2 mg/kg, iv up to 30 mins by electrocardiograph analysis in presence of alpha-blocker phenoxybenzamine; assay type: functional, Canis lupus familiaris, Artery; conditions: dose mg/kg 1-2; outline: as §6
Canis familiaris [28] = experiment: Reduction of blood pressure in mongrel dog at 1 to 2 mg/kg, iv by electrocardiograph analysis in presence of propranolol; assay type: functional, organism-based; conditions: Canis lupus familiaris; outline: as §5
Canis familiaris [29] = experiment: Reduction of blood pressure in iv dosed mongrel dog by electrocardiograph analysis in presence of hexamethonium and atropine; assay type: functional, organism-based; conditions: Canis lupus familiaris
Canis familiaris [30] = experiment: Reduction of pulse pressure in mongrel dog at 1 to 2 mg/kg, iv up to 30 mins by electrocardiograph analysis in presence of alpha-blocker phenoxybenzamine; assay type: functional, Canis lupus familiaris; conditions: dose mg/kg 1-2; outline: as §6

Row | Compound | Activity [1] | Activity (Rattus norvegicus [2]) | Activity (Rattus norvegicus [4]) | Activity (Rattus norvegicus [5]) | Activity (Vas deferens [6]) | Activity [7] | Activity (Canis familiaris [8]) | inhibition (Oryctolagus cuniculus [9]) | Activity (Vas deferens [11]) | Activity (Oryctolagus cuniculus [13]) | also measured
1 | CC(C)N[C@H](C)[C@H](O)c1ccccc1 | 145% | Active | Active | Active | 9.3 µg/g | 7.4 µg/g | Active | Active | – | – | Activity [3]: 70%
2 | CC(C)N[C@H]1C[C@@H]2CCCC[C@H]2C[C@]1(O)c1ccccc1 | 132% | – | – | Active | 9.1 µg/g | 7.9 µg/g | Active | Active | 88% | Active | Activity [10]: 130%; Activity [12]: 84%
3 | CN[C@@H](C)[C@H](O)c1ccccc1 [EPHEDRINE] | – | – | – | – | – | – | – | – | – | – | Activity (Canis familiaris [14]): Active; Activity (Canis familiaris [15]): 40 mmHg; Activity (Canis familiaris [16]): 40 mmHg; Activity (Canis familiaris [17]): 40 mmHg; Activity (Canis familiaris [18]): inactive; Activity (Canis familiaris [19]): inactive; Activity (Canis familiaris [20]): inactive; Activity (Canis familiaris [21]): inactive
4 | CC(C)N[C@@H]1C[C@@H]2CCCC[C@H]2C[C@]1(O)c1ccccc1 | 128% | Active | Active | Active | 9.3 µg/g | 7.7 µg/g | Active | – | 85% | – | inhibition (Oryctolagus cuniculus [22]): Active
5 | CC(C)N[C@@H](C)[C@H](O)c1ccccc1 | 158% | Active | Active | Active | 9.2 µg/g | 7 µg/g | Active | – | – | – | Activity [3]: 90%; Activity (Canis familiaris [23]): 50 mmHg; Activity (Canis familiaris [24]): 50 mmHg; Activity (Canis familiaris [25]): Active; Activity (Canis familiaris [26]): 30 mmHg; Activity (Canis familiaris [27]): 15 mmHg; Activity (Canis familiaris [28]): Active; Activity (Canis familiaris [29]): Active; inhibition (Oryctolagus cuniculus [22]): Active; Activity (Canis familiaris [30]): 15 mmHg
6 | CC(C)N[C@H]1C[C@@H]2CCCC[C@H]2C[C@@]1(O)c1ccccc1 | 96% | Active | Active | Active | 9.6 µg/g | 7.8 µg/g | Active | Active | 10% | Active | Activity (Canis familiaris [23]): 50 mmHg; Activity (Canis familiaris [24]): 50 mmHg; Activity (Canis familiaris [25]): Active; Activity (Canis familiaris [26]): 30 mmHg; Activity (Canis familiaris [27]): 15 mmHg; Activity (Canis familiaris [28]): Active; Activity (Canis familiaris [30]): 15 mmHg
7 | CC(C)N[C@@H]1C[C@@H]2CCCC[C@H]2C[C@@]1(O)c1ccccc1 | 94% | Active | Active | Active | 9.5 µg/g | 8.1 µg/g | Active | Active | 16% | Active | –
